Source: ChEMBL document CHEMBL5331128, “Alicyclic Ring Size Variation of 4-Phenyl-2-naphthoic Acid Derivatives as P2Y14 Receptor Antagonists” (J Med Chem, 2023)
Calls of active or inactive are those of the source.

Tests used:
[1] = molecular target: T1, P2Y purinoceptor 14 (Homo sapiens) (UniProt Q15391); test: Displacement of fluorescent tracer 4-(4-(1-(4-(1-(6-(3-carboxylato-4-(3-iminio-3H-xanthen-9-yl)benzamido)hexyl)-4,5-dihydro-1H-pyrrol-3-yl)butyl)piperidin-1-ium-4-yl)phenyl)-7-(4-(trifluoromethyl)phenyl)-2-naphthoate from human P2Y14R stably expressed in CHO cells upto 100 uM by flow cytometry; assay type: cell-based
T1 sequence (whole entry): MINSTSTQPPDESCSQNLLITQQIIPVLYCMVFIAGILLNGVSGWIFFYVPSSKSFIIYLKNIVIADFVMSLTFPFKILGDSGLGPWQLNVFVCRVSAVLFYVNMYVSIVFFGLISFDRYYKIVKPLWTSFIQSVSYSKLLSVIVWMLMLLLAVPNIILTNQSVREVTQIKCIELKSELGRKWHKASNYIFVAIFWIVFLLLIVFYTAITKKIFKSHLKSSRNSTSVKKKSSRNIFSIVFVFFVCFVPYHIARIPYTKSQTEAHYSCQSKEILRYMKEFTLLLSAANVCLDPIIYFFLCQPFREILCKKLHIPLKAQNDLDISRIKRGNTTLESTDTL

[2] = molecular target: Histamine H1 receptor (Homo sapiens, UniProt P35367); test: Displacement of [3H]-Pyrilamine from human histamine H1 receptor assessed as inhibition constant by radioligand displacement assay
Histamine H1 receptor, sequence (P35367 whole entry): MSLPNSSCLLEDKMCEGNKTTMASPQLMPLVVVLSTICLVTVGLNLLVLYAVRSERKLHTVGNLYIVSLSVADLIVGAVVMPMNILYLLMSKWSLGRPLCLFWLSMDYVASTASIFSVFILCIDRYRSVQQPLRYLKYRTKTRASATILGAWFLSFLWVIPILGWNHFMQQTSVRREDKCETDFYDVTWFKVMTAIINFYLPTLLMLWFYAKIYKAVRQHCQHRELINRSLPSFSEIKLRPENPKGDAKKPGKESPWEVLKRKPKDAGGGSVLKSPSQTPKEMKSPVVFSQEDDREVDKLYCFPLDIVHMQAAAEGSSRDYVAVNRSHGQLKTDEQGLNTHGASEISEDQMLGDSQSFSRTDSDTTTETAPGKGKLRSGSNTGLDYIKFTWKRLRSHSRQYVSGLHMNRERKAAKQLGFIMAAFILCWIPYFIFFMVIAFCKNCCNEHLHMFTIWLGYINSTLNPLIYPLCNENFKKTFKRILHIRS

[3] = test system: Mus musculus; test: Antiallodynic activity in CCI surgery neuropathic pain Hsd:ICR mouse model assessed as reversal of mechano-allodynia by measuring paw withdrawal threshold at 10 micromol/kg,po and measured upto 6 hrs by von frey test; assay type: functional, organism-based; conditions: dose 10.0 µmol/kg
Procedure, shortened: (§1)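 CCI neuropathic pain in adult male CD-1 mice. Single oral gavage dose of 10 μmol/kg on day 7 post-surgery. Vehicle 5% DMSO + 10% (Kolliphor HS 15:DMSO 5:95) in 0.5% methylcellulose, 0.2 mL. Von Frey paw withdrawal threshold on both hindpaws. Mean ± SD; two-way ANOVA with Dunnett's test.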

[4] = Lipophilicity, log D of compound at pH 7.4 incubated for 20 hrs by HPLC analysis; assay type: physicochemical; conditions: buffer
[5] = Selectivity ratio, ratio of IC50 for displacement of fluorescent tracer 4-(4-(1-(4-(1-(6-(3-carboxylato-4-(3-iminio-3H-xanthen-9-yl)benzamido)hexyl)-4,5-dihydro-1H-pyrrol-3-yl)butyl)piperidin-1-ium-4-yl)phenyl)-7-(4-(trifluoromethyl)phenyl)-2-naphthoate from mouse P2Y14R stably expressed in human HEK293 cells to IC50 for displacement of fluorescent tracer 4-(4-(1-(4-(1-(6-(3-carboxylato-4-(3-iminio-3H-xanthen-9-yl)benzamido)hexyl)-4,5-dihydro-1H-pyrrol-3-yl)butyl)piperidin-1-ium-4-yl)phenyl)-7-(4-(trifluoromethyl)phenyl)-2-naphthoate from human P2Y14R stably expressed in CHO cells; assay type: cell-based
[6] = molecular target: Beta-3 adrenergic receptor (Homo sapiens, UniProt P13945); test: Displacement of [125I]-Pindolol from human adrenergic beta3 receptor assessed as inhibition constant by radioligand displacement assay
Beta-3 adrenergic receptor, sequence (P13945 whole entry): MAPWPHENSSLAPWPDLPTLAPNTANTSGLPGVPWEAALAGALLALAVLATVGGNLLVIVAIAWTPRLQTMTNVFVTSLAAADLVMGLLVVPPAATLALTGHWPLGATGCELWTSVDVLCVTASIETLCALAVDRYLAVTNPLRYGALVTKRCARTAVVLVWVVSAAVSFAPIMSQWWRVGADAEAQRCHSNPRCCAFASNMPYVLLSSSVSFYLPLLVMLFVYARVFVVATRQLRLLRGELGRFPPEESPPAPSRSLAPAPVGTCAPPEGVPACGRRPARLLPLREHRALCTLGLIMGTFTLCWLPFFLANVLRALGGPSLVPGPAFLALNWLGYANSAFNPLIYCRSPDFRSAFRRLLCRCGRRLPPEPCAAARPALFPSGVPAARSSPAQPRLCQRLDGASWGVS

[7] = molecular target: Sigma non-opioid intracellular receptor 1 (Homo sapiens, UniProt Q99720); test: Displacement of [3H]-Pentazocine from human sigma 1 receptor assessed as inhibition constant by radioligand displacement assay
Sigma non-opioid intracellular receptor 1, sequence (Q99720 whole entry): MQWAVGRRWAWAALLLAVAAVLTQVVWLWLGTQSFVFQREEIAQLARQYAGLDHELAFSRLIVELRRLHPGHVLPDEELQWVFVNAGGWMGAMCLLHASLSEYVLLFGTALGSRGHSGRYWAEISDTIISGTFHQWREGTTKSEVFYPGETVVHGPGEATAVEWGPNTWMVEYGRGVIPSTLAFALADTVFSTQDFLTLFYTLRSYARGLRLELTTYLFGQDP

[8] = molecular target: Sigma intracellular receptor 2 (Homo sapiens, UniProt Q5BJF2); test: Displacement of [3H]-DTG from human sigma 2 receptor assessed as inhibition constant by radioligand displacement assay
Sigma intracellular receptor 2, sequence (Q5BJF2 whole entry): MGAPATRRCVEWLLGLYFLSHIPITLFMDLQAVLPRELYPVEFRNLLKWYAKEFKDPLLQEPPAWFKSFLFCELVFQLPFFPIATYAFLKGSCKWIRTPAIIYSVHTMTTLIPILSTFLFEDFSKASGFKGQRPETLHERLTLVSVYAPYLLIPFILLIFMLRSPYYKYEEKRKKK

[9] = molecular target: T2, P2Y purinoceptor 14 (Mus musculus, UniProt Q9ESG6); test: Displacement of fluorescent tracer 4-(4-(1-(4-(1-(6-(3-carboxylato-4-(3-iminio-3H-xanthen-9-yl)benzamido)hexyl)-4,5-dihydro-1H-pyrrol-3-yl)butyl)piperidin-1-ium-4-yl)phenyl)-7-(4-(trifluoromethyl)phenyl)-2-naphthoate from mouse P2Y14R stably expressed in human HEK293 cells by flow cytometry; assay type: cell-based
T2 sequence (Q9ESG6 whole entry): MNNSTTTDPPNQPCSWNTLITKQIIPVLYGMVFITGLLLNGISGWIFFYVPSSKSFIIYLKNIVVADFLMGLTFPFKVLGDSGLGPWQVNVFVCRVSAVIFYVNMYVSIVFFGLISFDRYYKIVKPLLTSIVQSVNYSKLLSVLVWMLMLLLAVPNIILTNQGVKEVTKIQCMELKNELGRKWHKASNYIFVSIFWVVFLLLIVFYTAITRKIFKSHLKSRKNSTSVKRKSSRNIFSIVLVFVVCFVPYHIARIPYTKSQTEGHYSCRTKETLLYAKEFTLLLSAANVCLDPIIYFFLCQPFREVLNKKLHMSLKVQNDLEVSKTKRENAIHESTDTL
Procedure, shortened: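 Whole-cell competitive binding: CHO cells expressing hP2Y14R (or HEK-293 cells expressing mP2Y14R) incubated with AlexaFluor488-labelled antagonist tracer at 20 nM. […] Ki derived by dividing IC50 by 1.72.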

[10] = test system: Mus musculus; test: Antiallodynic activity in CCI surgery neuropathic pain Hsd:ICR mouse model assessed as reversal of mechano-allodynia by measuring paw withdrawal threshold at 10 micromol/kg,ip and measured upto 5 days by von frey test; assay type: functional, organism-based; conditions: dose 10.0 µmol/kg, time <= 5.0 day
Procedure, shortened: (§2)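 CCI neuropathic pain in adult male Hsd:ICR (CD-1) mice (20–30 g). Single i.p. injection on day 7 after sciatic nerve constriction, at peak pain. Vehicle 10% (Kolliphor HS 15:DMSO 5:95) in saline, 0.2 mL. Paw withdrawal threshold by von Frey filaments on ipsilateral and contralateral hindpaws. Mean ± SD; two-way ANOVA with Dunnett's test versus day 0 and day 7.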

[11] = molecular target: T3, P2Y purinoceptor 14 (Homo sapiens, UniProt Q15391); test: Displacement of fluorescent tracer 4-(4-(1-(4-(1-(6-(3-carboxylato-4-(3-iminio-3H-xanthen-9-yl)benzamido)hexyl)-4,5-dihydro-1H-pyrrol-3-yl)butyl)piperidin-1-ium-4-yl)phenyl)-7-(4-(trifluoromethyl)phenyl)-2-naphthoate from human P2Y14R stably expressed in CHO cells assessed as inhibition constant by flow cytometry; assay type: cell-based
T3 sequence (Q15391 whole entry): T1 sequence (whole entry)
Procedure, shortened: (§3)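 Whole-cell competitive binding: CHO cells expressing hP2Y14R (or HEK-293 cells expressing mP2Y14R) incubated with AlexaFluor488-labelled antagonist tracer at 20 nM.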

[12] = molecular target: 5-hydroxytryptamine receptor 1B (Homo sapiens, UniProt P28222); test: Displacement of [3H]-5-CT from human 5-HT1B receptor assessed as inhibition constant by radioligand displacement assay
5-hydroxytryptamine receptor 1B, sequence (P28222 whole entry): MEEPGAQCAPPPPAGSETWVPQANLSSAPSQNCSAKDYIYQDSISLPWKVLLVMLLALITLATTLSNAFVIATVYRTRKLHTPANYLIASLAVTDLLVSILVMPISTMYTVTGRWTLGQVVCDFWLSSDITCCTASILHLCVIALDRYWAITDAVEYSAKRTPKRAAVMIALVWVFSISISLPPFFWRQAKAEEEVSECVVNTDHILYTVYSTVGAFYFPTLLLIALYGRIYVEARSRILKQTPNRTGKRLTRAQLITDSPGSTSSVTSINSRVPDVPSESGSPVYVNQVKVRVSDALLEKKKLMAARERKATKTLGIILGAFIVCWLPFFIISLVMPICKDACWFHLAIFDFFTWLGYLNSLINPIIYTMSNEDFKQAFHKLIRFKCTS

[13] = Antagonist activity at chimpanzee P2Y14R stably expressed in human HEK cells assessed as inhibition of UDP-glucose induced Ca2+ signaling incubated for 20 mins by FLIPR analysis; assay type: cell-based; conditions: Pan troglodytes, HEK293, 20 min
[14] = molecular target: T1, P2Y purinoceptor 14 (Homo sapiens); test: Binding affinity to human P2Y14R stably expressed in CHO cells at 2 to 20000 nM by flow cytometry; assay type: cell-based; conditions: dose 2-20000 nM
Procedure, shortened: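 Whole CHO cells expressing hP2Y14R. Binding of an AlexaFluor-free JaneliaFluor 646 tracer conjugate was tested at final concentrations of 2, 100, 500 and 20,000 nM, under conditions similar to the AlexaFluor488 tracer assay (20 nM). Specific binding was read by flow cytometry.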

[15] = molecular target: T3, P2Y purinoceptor 14; test: Displacement of fluorescent tracer 4-(4-(1-(4-(1-(6-(3-carboxylato-4-(3-iminio-3H-xanthen-9-yl)benzamido)hexyl)-4,5-dihydro-1H-pyrrol-3-yl)butyl)piperidin-1-ium-4-yl)phenyl)-7-(4-(trifluoromethyl)phenyl)-2-naphthoate from human P2Y14R stably expressed in CHO cells by flow cytometry; assay type: cell-based; procedure, shortened: as §3
[16] = molecular target: T4, Alpha-1B adrenergic receptor (Homo sapiens, UniProt P35368); test: Displacement of [3H]-Prazosin from human adrenergic alpha1B receptor assessed as inhibition constant by radioligand displacement assay
T4 sequence (P35368 whole entry): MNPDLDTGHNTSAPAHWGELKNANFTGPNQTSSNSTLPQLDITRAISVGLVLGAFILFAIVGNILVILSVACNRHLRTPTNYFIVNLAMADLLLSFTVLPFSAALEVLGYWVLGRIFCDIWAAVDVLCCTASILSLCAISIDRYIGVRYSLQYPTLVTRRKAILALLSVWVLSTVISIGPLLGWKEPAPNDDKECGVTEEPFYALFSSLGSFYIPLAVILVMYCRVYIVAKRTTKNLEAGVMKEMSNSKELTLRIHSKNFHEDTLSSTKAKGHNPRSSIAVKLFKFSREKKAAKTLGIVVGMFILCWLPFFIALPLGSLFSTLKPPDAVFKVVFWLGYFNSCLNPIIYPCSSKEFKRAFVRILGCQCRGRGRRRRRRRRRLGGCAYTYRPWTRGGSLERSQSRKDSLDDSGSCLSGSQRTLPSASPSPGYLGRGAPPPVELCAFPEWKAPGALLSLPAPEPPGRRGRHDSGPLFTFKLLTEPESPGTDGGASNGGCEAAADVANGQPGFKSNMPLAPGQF

[17] = molecular target: T5, Muscarinic acetylcholine receptor M5 (Homo sapiens, UniProt P08912); test: Displacement of […] from human muscarinic M5 receptor assessed as inhibition constant by radioligand displacement assay
T5 sequence (P08912 whole entry): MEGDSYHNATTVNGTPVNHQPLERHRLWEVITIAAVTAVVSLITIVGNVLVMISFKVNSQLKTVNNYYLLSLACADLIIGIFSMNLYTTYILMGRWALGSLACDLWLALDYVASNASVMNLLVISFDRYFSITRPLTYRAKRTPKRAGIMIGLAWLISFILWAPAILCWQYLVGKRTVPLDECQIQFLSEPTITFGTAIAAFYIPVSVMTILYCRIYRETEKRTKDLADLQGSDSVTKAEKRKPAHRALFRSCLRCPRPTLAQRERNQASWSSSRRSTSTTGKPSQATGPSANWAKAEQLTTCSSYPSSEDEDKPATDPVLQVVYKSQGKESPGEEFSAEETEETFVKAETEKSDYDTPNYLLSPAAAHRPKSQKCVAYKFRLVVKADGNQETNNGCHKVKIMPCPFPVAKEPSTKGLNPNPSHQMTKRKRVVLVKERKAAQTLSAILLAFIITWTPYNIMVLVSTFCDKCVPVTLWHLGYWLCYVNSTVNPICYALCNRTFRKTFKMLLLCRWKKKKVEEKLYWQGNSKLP

[18] = test system: Mus musculus; test: Antiallodynic activity in CCI surgery neuropathic pain Hsd:ICR mouse model assessed as reversal of mechano-allodynia by measuring paw withdrawal threshold at 10 micromol/kg,po and measured at 1 hrs by von frey test; assay type: functional, organism-based; conditions: dose 10.0 µmol/kg; procedure, shortened: as §1
[19] = Stability in human plasma assessed as half life at 1 uM and measured at 120 mins by LC-MS/MS analysis; assay type: ADME, cell-free
[20] = Stability in mouse plasma assessed as half life at 1 uM and measured at 120 mins by LC-MS/MS analysis; assay type: ADME, cell-free
[21] = molecular target: T6, Alpha-2A adrenergic receptor (Homo sapiens, UniProt P08913); test: Displacement of [3H]-Rauwolscine from human adrenergic alpha2A receptor assessed as inhibition constant by radioligand displacement assay
T6 sequence (P08913 whole entry): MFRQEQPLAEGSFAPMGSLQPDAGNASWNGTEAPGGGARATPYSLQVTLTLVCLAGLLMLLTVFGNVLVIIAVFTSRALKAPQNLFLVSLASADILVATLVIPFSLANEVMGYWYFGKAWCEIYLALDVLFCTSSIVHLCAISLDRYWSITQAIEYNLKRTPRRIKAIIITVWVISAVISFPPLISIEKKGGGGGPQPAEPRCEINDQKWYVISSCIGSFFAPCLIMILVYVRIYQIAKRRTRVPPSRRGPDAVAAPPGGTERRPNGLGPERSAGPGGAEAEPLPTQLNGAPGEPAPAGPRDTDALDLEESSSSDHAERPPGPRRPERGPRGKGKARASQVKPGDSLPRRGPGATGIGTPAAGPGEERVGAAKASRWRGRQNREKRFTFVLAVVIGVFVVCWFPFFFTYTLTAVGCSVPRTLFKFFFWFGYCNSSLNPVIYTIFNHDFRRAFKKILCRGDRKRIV

[22] = test system: Mus musculus; test: Antiallodynic activity in CCI surgery neuropathic pain Hsd:ICR mouse model assessed as reversal of mechano-allodynia by measuring paw withdrawal threshold at 10 micromol/kg,ip and measured at 3 hrs by von frey test; assay type: functional, organism-based; conditions: dose 10.0 µmol/kg; procedure, shortened: as §2

Compound: O=C(Cc1ccc(C(F)(F)F)cc1)Nc1cccc(-c2nc3cc(Cl)ccc3o2)c1
- Activity [1]: inactive

Compound: O=C(O)c1cc(-c2ccc(C3CCCNCC3)cc2)c2ccc(-c3ccc(C(F)(F)F)cc3)cc2c1 (racemic)
- Ki [2]: 2.8 µM
- Activity [3]: Active
- logD at 20 h [4]: 2.1
- Ratio IC50 [5]: 2.68
- Ki [6]: 6.6 µM
- Ki [7]: 0.89 µM
- Ki [8]: 2.8 µM
- IC50 [9]: 0.0257 µM
- Activity [10]: Active
- Ki [11]: 0.00557 µM
- Ki [12]: 4.5 µM

Compound: O=C(O)c1cc(-c2ccc(C3(O)CCNCC3)cc2)c2ccc(-c3ccc(C(F)(F)F)cc3)cc2c1
- IC50 [13]: 0.0063 µM

Compound: C[Si]1(C)C2=CC(=[N+]3CCC3)C=CC2=C(c2cc(C(=O)NCCCCCCn3cc(CCCCN4CCC(c5ccc(-c6cc(C(=O)O)cc7cc(-c8ccc(C(F)(F)F)cc8)ccc67)cc5)CC4)nn3)ccc2C(=O)[O-])c2ccc(N3CCC3)cc21
- Activity [14]: inactive
- IC50 [15]: 25.9 µM
- Ki [11]: 9.24 µM

Compound: O=C(O)c1cc(-c2ccc(C3=CC4(CNC4)C3)cc2)c2ccc(-c3ccc(C(F)(F)F)cc3)cc2c1
- Ki [16]: 7.3 µM
- Ki [2]: 5.6 µM
- logD at 20 h [4]: 1.9
- Ratio IC50 [5]: 1.64
- Ki [6]: 6.8 µM
- Ki [8]: 2.2 µM
- IC50 [9]: 0.0159 µM
- Ki [11]: 0.00563 µM
- Ki [17]: 5 µM
- Ki [12]: 6.7 µM

Compound: O=C(O)c1cc(-c2ccc(C3CCNCC3)cc2)c2ccc(-c3ccc(C(F)(F)F)cc3)cc2c1 [PPTN]
- Activity [18]: Active
- half-life at 1 µM [19]: > 720 min
- half-life at 1 µM [20]: 1.5 min

Compound: O=C(O)c1cc(-c2ccc(C3(O)C[C@H]4CNC[C@@H]4C3)cc2)c2ccc(-c3ccc(C(F)(F)F)cc3)cc2c1 (racemic)
- Ki [16]: 6.4 µM
- Activity [3]: Active
- logD at 20 h [4]: 1.1
- Ratio IC50 [5]: 0.715
- Ki [21]: 5.7 µM
- IC50 [9]: 0.00678 µM
- Activity [22]: Active
- Activity [10]: Active
- Ki [11]: 0.00551 µM
- Ki [12]: 5.4 µM
